Experimental data from ChEMBL document CHEMBL1148362 (J Med Chem, 2004).

What was measured:
[1] = system: Nuclear factor NF-kappa-B (Homo sapiens); assay: Inhibition of DNA binding of NF-uM) PMA/PHA activated Jurkat cells; No significant inhibition
[2] = system: THP-1; assay: Inhibition of TNF-alpha production was determined in THP-1cells after LPS activation by Enzyme immunoassay; format: functional, cell-based; settings: Homo sapiens
Outline: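 Human monocytic THP-1 cells treated 30 min before LPS activation, then incubated 3 h. TNF-α in the output measured by competitive enzyme immunoassay and IC50 derived. Values are mean of two experiments with standard deviation. PDTC served as control.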

[3] = system: CCRF-CEM; assay: Inhibition of cell growth in CEM leukemia T cells was determined; format: functional; settings: Homo sapiens
[4] = system: Jurkat; assay: Inhibition of IL-2 production was determined in Jurkat cells after PMA/PHA activation by Enzyme immunoassay; format: functional, cell-based; settings: Homo sapiens
Outline: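 Human Jurkat leukemia T-cells exposed to test agents 30 min before PMA activation. Cell-free supernatants collected after 24 h and total IL-2 quantified by competitive enzyme immunoassay. Dose–response tested up to 10 μM. IC50 derived. PDTC control included in all experiments.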

inhibition [1] | IC50 [2] | GI50 [3] | IC50 [4] | SMILES
No effect | > 10 µM | 14.3 µM | > 10 µM | Cn1c2c(c3ccccc31)/C(=C1\N=C(N)NC1=O)CCNC2=O
– | 1.36 µM | 1.61 µM | 2.41 µM | NC1=NC(=O)/C(=C2\CCNC(=O)c3[nH]c(Br)cc32)N1 [HYMENIALDISINE]
– | 8.16 µM | 1.73 µM | 3.55 µM | Nc1nc(C2=C3C(=Nc4ccccc43)C(=O)NCC2)c(O)[nH]1
